Laboratory results as given in ChEMBL document CHEMBL3588754, “Parallel Synthesis of Hexahydrodiimidazodiazepines Heterocyclic Peptidomimetics and Their in Vitro and in Vivo Activities at μ (MOR), δ (DOR), and κ (KOR) Opioid Receptors” (J Med Chem, 2015).
Active and inactive are the calls of the source.

Columns and labels:
[1] = molecular target: Delta-type opioid receptor (Rattus norvegicus, UniProt P33533); assay: Displacement of [3H]DPDPE from delta opioid receptor in rat cortices by competition binding assay
Outline: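 Rat cortex membranes were prepared in 50 mM Tris pH 7.4 with 10 mM MgCl2 and 200 μM PMSF. Assay used 2 nM [3H]DPDPE, incubated 2.5 h at 25 °C. Unlabeled DPDPE defined nonspecific binding. Filtration was through BSA-soaked GF/B filters, with scintillation counting. Ki is mean ± SD of two experiments, each in duplicate.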

[2] = molecular target: Kappa-type opioid receptor (Cavia porcellus, UniProt P41144); assay: Displacement of [3H]U69593 from kappa opioid receptor in guinea pig cortices and cerebella by competition binding assay
Outline: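 Guinea pig cortex and cerebellum membranes were prepared in 50 mM Tris pH 7.4 with 10 mM MgCl2. Assay used 2 nM [3H]U69,593, incubated 2 h at 25 °C. Unlabeled U50,488 defined nonspecific binding. Filtration was through GF/B filters, with scintillation counting. Ki is mean ± SD of two experiments, each in duplicate.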

[3] = molecular target: Mu-type opioid receptor (Rattus norvegicus, UniProt P33535); assay: Displacement of [3H]DAMGO from mu opioid receptor in rat cortices by competition binding assay
Outline: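 Rat cortex membranes were prepared in 50 mM Tris pH 7.4, preincubated at 37 °C for 30 min, and resuspended with 2 mg/mL bovine serum. Assay used 2 nM [3H]DAMGO. Binding was stopped by filtration through BSA-soaked GF/B filters, followed by scintillation counting. IC50 was converted to Ki. Values are mean ± SD of two experiments, each in duplicate.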

[4] = molecular target: Delta-type opioid receptor (Homo sapiens, UniProt P41143); assay: Agonist activity at delta opioid receptor (unknown origin) expressed in CHO-K1 cells assessed as inhibition of forskolin-induced cAMP accumulation by FRET assay; assay type: functional, cell-based
Outline: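 CHO cells stably expressing DOR, plated at 20 000 cells/well (figure legend: 100 000). Exposed to test agent with 4 μM forskolin (legend: 1 μM) in 1× PBS with 1 mM […] for 30 min at rt. HTRF cAMP read-out with europium cryptate and d2 in lysis buffer for 1 h. EC50 ± SEM from three experiments, two replicates each.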

[5] = system: Mus musculus; assay: Antinociceptive effect in C57BL/6 mouse assessed as tail withdrawal latency at 10 mg/kg, ip measured up to 2 hrs by 55 degC Warm water tail withdrawal assay; assay type: functional
[6] = system: Mus musculus; assay: Antinociceptive effect in C57BL/6 mouse assessed as tail withdrawal latency measured at 30 nM, icv up to 2 hrs by 55 degC Warm water tail withdrawal assay in presence of 30 nM, icv naloxone methiodide on same side of blood brain barrier impermeable opioid antagonist; assay type: functional, organism-based
Outline: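 Adult male C57BL/6J mice, 55 °C warm-water tail withdrawal. Naloxone methiodide pretreatment (30 nmol icv or 30 mg/kg sc) 30 min before the test agent (30 nmol icv in 50% DMSO/saline, or 10 mg/kg ip in 1:1:8 ethanol/Tween-80/saline). Read 30 min after the test agent. % antinociception vs baseline latency with 15 s cutoff. n = 8, mean ± SEM, one-way ANOVA/Tukey.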

[7] = system: Mus musculus; assay: Antinociceptive effect in C57BL/6 mouse assessed as tail withdrawal latency […] by 55 degC Warm water tail withdrawal assay in presence of 30 mg/kg, sc naloxone methiodide on other side of blood brain barrier impermeable opioid antagonist; assay type: functional, organism-based
[8] = system: Mus musculus; assay: Antinociceptive effect in icv dosed C57BL/6 mouse assessed as tail withdrawal latency measured up to 2 hrs by 55 degC Warm water tail withdrawal assay in presence of 0.5 mg/kg, sc naltrindole; assay type: functional, organism-based
[9] = system: Brain; assay: Drug uptake in C57BL/6 mouse brain at 30 mg/kg, po after 30 mins by LC-MS/MS analysis; assay type: ADME, organism-based; settings: in vivo, 0.5 h
Outline: (§1)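 Male C57BL/6J mice dosed orally at 30 mg/kg in 1:1:8 ethanol/Tween-80/saline, killed at 30, 60, or 90 min. Serum deproteinized with 4 volumes of cold MeCN. Perfused brains homogenized. Supernatants dried and reconstituted in 20% MeCN. C18 LC–MS/MS with summed ion-transition peak areas. Two mice per time point, mean peak area ± SEM.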

[10] = system: Mus musculus; assay: Antinociceptive effect in C57BL/6 mouse assessed as tail withdrawal latency measured up to 2 hrs by 55 degC Warm water tail withdrawal assay in presence of 10 mg/kg, ip U50488; assay type: functional, organism-based
Outline: (§2)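 Test agent given to male C57BL/6J mice 2 h before agonist challenge: morphine 10 mg/kg ip, U50,488 10 mg/kg ip, or SNC-80 100 nmol icv. 55 °C warm-water tail withdrawal read 30 min after the agonist. % antinociception relative to baseline latency with 15 s cutoff.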

[11] = system: Mus musculus; assay: Antinociceptive effect in icv dosed C57BL/6 mouse assessed as tail withdrawal latency measured up to 2 hrs by 55 degC Warm water tail withdrawal assay; assay type: functional
[12] = system: Mus musculus; assay: Antinociceptive tolerance in C57BL/6 mouse assessed as tail withdrawal latency measured treated at 5 nmol, icv first dose second dose after 8 hrs by 55 degC Warm water tail withdrawal assay; assay type: functional
Outline: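 Acute tolerance was tested in C57BL/6J mice, 8 per dose. The first icv dose was given at time 0: 3 nmol morphine or 5 nmol test agent. A second icv dose between 0.3 and 100 nmol followed 8 h later. Tail withdrawal at 55 °C was measured 30 min after the second injection. Tolerance was judged from the shift in ED50 between single and repeated treatment.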

[13] = system: Serum; assay: Drug uptake in C57BL/6 mouse serum at 30 mg/kg, po after 30 mins by LC-MS/MS analysis; assay type: ADME, organism-based; settings: in vivo, 0.5 h; outline: as §1
[14] = system: Mus musculus; assay: Antinociceptive effect in po dosed C57BL/6 mouse assessed as tail withdrawal latency measured up to 2 hrs by 55 degC Warm water tail withdrawal assay; assay type: functional; settings: C57BL/6, Tail
[15] = system: Mus musculus; assay: Antinociceptive effect in C57BL/6 mouse assessed as tail withdrawal latency measured up to 2 hrs by 55 degC Warm water tail withdrawal assay in presence of 100 nM, icv SNC80; assay type: functional, organism-based; outline: as §2
[16] = system: Mus musculus; assay: Antinociceptive effect in C57BL/6 mouse assessed as tail withdrawal latency measured at 30 nM, icv […] by 55 degC Warm water tail withdrawal assay in presence of 30 nM, icv naloxone methiodide on other side of blood brain barrier impermeable opioid antagonist; assay type: functional, organism-based
[17] = system: Mus musculus; assay: Analgesic activity in ip dosed C57BL/6 mouse assessed as inhibition of acetic acid-induced writhing response measured after 5 mins by acetic acid writhing assay; assay type: functional; settings: C57BL/6, ip
Outline: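 Adult male C57BL/6J mice, eight per dose, were given a single graded ip dose in 1:1:8 ethanol/Tween-80/saline vehicle. After 25 min they received 0.9% acetic acid ip. Writhes were counted for 15 min starting 5 min later. % antinociception was taken relative to the ip vehicle group, and ED50 with 95% CI was obtained by regression.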

[18] = system: Mus musculus; assay: Antinociceptive effect in C57BL/6 mouse assessed as tail withdrawal latency measured at 10 mg/kg, ip […] by 55 degC Warm water tail withdrawal assay in presence of 30 mg/kg, sc naloxone methiodide on same side of blood brain barrier impermeable opioid antagonist; assay type: functional, organism-based
[19] = system: Mus musculus; assay: Antinociceptive effect in C57BL/6 mouse assessed as tail withdrawal latency at 30 mg/kg, po measured up to 2 hrs by 55 degC Warm water tail withdrawal assay; assay type: functional
[20] = system: Mus musculus; assay: Antinociceptive effect in ip dosed C57BL/6 mouse assessed as tail withdrawal latency measured up to 2 hrs by 55 degC Warm water tail withdrawal assay; assay type: functional; settings: C57BL/6, Tail
[21] = system: Mus musculus; assay: Antinociceptive effect in C57BL/6 mouse assessed as tail withdrawal latency measured up to 2 hrs by 55 degC Warm water tail withdrawal assay in presence of 10 mg/kg, ip morphine; assay type: functional, organism-based; outline: as §2
[22] = system: Mus musculus; assay: Antinociceptive effect in icv treated C57BL/6 mouse assessed as tail withdrawal latency at 30 nM, icv measured up to 2 hrs by 55 degC Warm water tail withdrawal assay; assay type: functional
[23] = system: Mus musculus; assay: Antinociceptive effect in icv dosed KOR knock out C57BL/6 mouse assessed as tail withdrawal latency measured up to 2 hrs by 55 degC Warm water tail withdrawal assay; assay type: functional, organism-based
[24] = system: Mus musculus; assay: Toxicity in C57BL/6 mouse assessed as coordinated locomotor activity at 30 nM, icv up to 60 mins; assay type: organism-based; settings: in vivo, icv_or_intrathecal, 1 h, 0.03 µM
Outline: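 Rotorod test after seven habituation trials, the last used as baseline. Test agent 30 nmol icv, vehicle 50% DMSO/saline. Accelerating trials (0–20 rpm, 180 s max) from 10 min over 60 min. Latency to fall expressed as % change from baseline. n = 8–16 per group, repeated-measures/two-way ANOVA with Tukey.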

[25] = system: Mus musculus; assay: Antinociceptive effect in icv dosed MOR knock out C57BL/6 mouse assessed as tail withdrawal latency measured up to 2 hrs by 55 degC Warm water tail withdrawal assay; assay type: functional, organism-based
[26] = system: Mus musculus; assay: Antinociceptive effect in icv dosed C57BL/6 mouse assessed as tail withdrawal latency measured up to 2 hrs by 55 degC Warm water tail withdrawal assay in presence of 4 nmol, icv ICI174864; assay type: functional, organism-based

Oc1ccc(C[C@H]2CN3C(=CC4=NC[C@H](Cc5ccc(O)cc5)N4C[C@@H]3Cc3ccccc3)N2)cc1
Ki [1]: 69 nM
Ki [2]: 2370 nM
Ki [3]: 605 nM

CC(C)[C@H]1CN=C2C=C3N(CCc4ccccc4)[C@@H](Cc4ccc(O)cc4)CN3[C@@H](Cc3ccccc3)CN21
Ki [1]: 1380 nM
Ki [2]: 1900 nM
Ki [3]: 1110 nM

Oc1ccc(C[C@H]2CN3C(=CC4=NC[C@H](Cc5ccc(O)cc5)N4C[C@@H]3Cc3ccc(O)cc3)N2CCc2ccccc2)cc1
Ki [1]: 392 nM
Ki [2]: 1550 nM
Ki [3]: 246 nM

Oc1ccc(C[C@H]2CN3C(=CC4=NC[C@H](Cc5ccccc5)N4C[C@@H]3Cc3ccc(O)cc3)N2)cc1
Ki [1]: 338 nM
Ki [2]: 4140 nM
Ki [3]: 1180 nM

Oc1ccc(C[C@H]2CN3C(=CC4=NC[C@H](Cc5ccccc5)N4C[C@@H]3Cc3ccc(O)cc3)N2CCc2ccccc2)cc1
Ki [1]: 188 nM
Ki [2]: 1310 nM
Ki [3]: 878 nM

CC(C)C[C@H]1CN2C(=CC3=NC[C@H](Cc4ccccc4)N3C[C@@H]2Cc2ccc(O)cc2)N1
Ki [1]: 57 nM
Ki [2]: 3440 nM
EC50 [4]: 6360 nM
Ki [3]: 1330 nM

Oc1ccc(C[C@H]2CN3C(=CC4=NC[C@H](Cc5ccc(O)cc5)N4C[C@@H]3Cc3ccccc3)N2CCc2ccccc2)cc1
Ki [1]: 50 nM
Ki [2]: 767 nM
Ki [3]: 393 nM

CC(C)C[C@H]1CN2C(=CC3=NC[C@H](C(C)C)N3C[C@@H]2Cc2ccc(O)cc2)N1CCc1ccccc1
Ki [1]: 32 nM
Ki [2]: 23 nM
Time [5]: 80 min
inhibition [6]: inactive
EC50 [4]: 366 nM
Activity [7]: Active
inhibition [8]: inactive
Drug uptake [9]: Not Active
Activity [10]: Active
Activity [11]: Dose-dependent effect
ED50 [12]: 2.32 nmol
Drug uptake [13]: Active
ED50 [14]: 23.2 mg/kg
Activity [15]: Active
Activity [16]: Active
ED50 [17]: 0.07 mg/kg
inhibition [18]: inactive
Time [19]: 110 min
ED50 [20]: 5.09 mg/kg
Activity [21]: Active
Time [22]: 80 min
inhibition [23]: inactive
Activity [24]: Non-toxic
inhibition [25]: inactive
inhibition [26]: inactive

CC(C)C[C@H]1CN2C(=CC3=NC[C@H](C(C)C)N3C[C@@H]2Cc2ccccc2)N1
Ki [1]: ≥ 10000 nM
Ki [2]: 1080 nM
Ki [3]: > 10000 nM
